According to ChEMBL document CHEMBL1124618, “Synthesis of the 2-chloro analogues of 3'-deoxyadenosine, 2',3'-dideoxyadenosine, and 2',3'-didehydro-2',3'-dideoxyadenosine as potential antiviral agents” (1989):

Experiments:
Homo sapiens [1] = species: Homo sapiens; test: Compound was tested for its effect on Reverse Transcriptase (RT) production by HIV-Infected Human T4+ Lymphocytes (C8166) at 100 uM; assay type: functional
Homo sapiens [2] = species: Homo sapiens; test: Compound was tested for its effect on Reverse Transcriptase (RT) production by HIV-Infected Human T4+ Lymphocytes (C8166) at 2 uM; assay type: functional
Homo sapiens [3] = species: Homo sapiens; test: Compound was tested for its effect on Reverse Transcriptase (RT) production by HIV-Infected Human T4+ Lymphocytes (C8166) at 20 uM; assay type: functional
Homo sapiens [4] = species: Homo sapiens; test: Compound was tested for its effect on Reverse Transcriptase (RT) production by HIV-Infected Human T4+ Lymphocytes (C8166) at 200 uM; assay type: functional
Homo sapiens [5] = species: Homo sapiens; test: Compound was tested for its effect on the growth of human T4+ lymphocytes (C8166) in culture at 10 uM; assay type: functional
Homo sapiens [6] = species: Homo sapiens; test: Compound was tested for its effect on the growth of human T4+ lymphocytes (C8166) in culture at 100 uM; assay type: functional
Homo sapiens [7] = species: Homo sapiens; test: Compound was tested for its effect on the growth of human T4+ lymphocytes (C8166) in culture at 1000 uM; assay type: functional
Homo sapiens [8] = species: Homo sapiens; test: Compound was tested for its effect on the growth of human T4+ lymphocytes (C8166) in culture at 500 uM; assay type: functional
Homo sapiens [9] = species: Homo sapiens; test: Compound was tested for its relative effect on p24 viral core protein production by HIV -infected human T4+ lymphocytes (C8166) at 100 uM; assay type: functional
Homo sapiens [10] = species: Homo sapiens; test: Compound was tested for its relative effect on p24 viral core protein production by HIV -infected human T4+ lymphocytes (C8166) at 20 uM; assay type: functional
Homo sapiens [11] = species: Homo sapiens; test: Compound was tested for its relative effect on p24 viral core protein production by HIV -infected human T4+ lymphocytes (C8166) at 200 uM; assay type: functional
Homo sapiens [12] = species: Homo sapiens; test: Compound was tested for its effect on the growth of human T lymphocytes (SupT1) in culture at 1 uM; assay type: functional
How it was run: (§1)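 Uninfected lymphocyte lines (Raji B cells or SupT1 T cells) kept in growth medium and given drug dilutions. After 48 h, cells stained with trypan blue and counted. Viable cells (dye exclusion) expressed as percentage of untreated controls. Values from a typical experiment.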

Homo sapiens [13] = species: Homo sapiens; test: Compound was tested for its effect on the growth of human T lymphocytes (SupT1) in culture at 10 uM; assay type: functional; how it was run: as §1
Homo sapiens [14] = species: Homo sapiens; test: Compound was tested for its effect on the growth of human T lymphocytes (SupT1) in culture at 100 uM; assay type: functional; how it was run: as §1
Homo sapiens [15] = species: Homo sapiens; test: Compound was tested for its effect on the growth of human T lymphocytes (SupT1) in culture at 1000 uM; assay type: functional; how it was run: as §1
Homo sapiens [16] = species: Homo sapiens; test: Compound was tested for its effect on the growth of human T lymphocytes (SupT1) in culture at 500 uM; assay type: functional; how it was run: as §1
Homo sapiens [17] = species: Homo sapiens; test: Compound was tested for its effect on the growth of human B lymphocytes (Raji) in culture at 1 uM; assay type: functional; how it was run: as §1
Homo sapiens [18] = species: Homo sapiens; test: Compound was tested for its effect on the growth of human B lymphocytes (Raji) in culture at 10 uM; assay type: functional; how it was run: as §1
Homo sapiens [19] = species: Homo sapiens; test: Compound was tested for its effect on the growth of human B lymphocytes (Raji) in culture at 100 uM; assay type: functional; how it was run: as §1
Homo sapiens [20] = species: Homo sapiens; test: Compound was tested for its effect on the growth of human B lymphocytes (Raji) in culture at 1000 uM; assay type: functional; how it was run: as §1
Homo sapiens [21] = species: Homo sapiens; test: Compound was tested for its effect on the growth of human B lymphocytes (Raji) in culture at 500 uM; assay type: functional; how it was run: as §1
SC-1 (Mus musculus) [22] = test: Compound was tested for its effect on the growth of mouse fibroblasts (SC-1) in culture at 1 uM
SC-1 (Mus musculus) [23] = test: Compound was tested for its effect on the growth of mouse fibroblasts (SC-1) in culture at 10 uM
SC-1 (Mus musculus) [24] = test: Compound was tested for its effect on the growth of mouse fibroblasts (SC-1) in culture at 100 uM
Homo sapiens [25] = species: Homo sapiens; test: Compound was tested for its effect on reverse transcriptase of HIV-infected human T4+ lymphocytes (C8166) at 2 uM; assay type: functional
How it was run: (§2)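 C8166 T4+ cells (~2 × 10⁵ per well) exposed to drug dilutions, then infected with 2500 RT units of cell-free HIV HXBc2 strain; FBS heat-inactivated (55 °C, 60 min) or not. Drug-containing medium replaced every 3 days. On day 6, RT activity measured in cell supernatants and compared with untreated controls.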

Homo sapiens [26] = species: Homo sapiens; test: Compound was tested for its effect on reverse transcriptase of HIV-infected human T4+ lymphocytes (C8166) at 20 uM; assay type: functional; how it was run: as §2

Compound: Nc1nc(Cl)nc2c1ncn2C1CCC(CO)O1 (configuration not stated)
- Control (Homo sapiens [1]): 3%
- Control (Homo sapiens [2]): 100%
- Control (Homo sapiens [3]): 57%
- Control (Homo sapiens [4]): <1%
- Control (Homo sapiens [5]): 94%
- Control (Homo sapiens [6]): 77%
- Control (Homo sapiens [7]): 0%
- Control (Homo sapiens [8]): 37%
- p24 (Homo sapiens [9]): 2.2 ng/mL
- p24 (Homo sapiens [10]): 16 ng/mL
- p24 (Homo sapiens [11]): 0.2 ng/mL

Compound: Nc1ncnc2c1ncn2[C@H]1CC[C@@H](CO)O1
- Control (Homo sapiens [1]): <1%
- Control (Homo sapiens [2]): 25%
- Control (Homo sapiens [3]): 25%
- Control (Homo sapiens [4]): <1%
- Control (Homo sapiens [5]): 116%
- Control (Homo sapiens [6]): 116%
- Control (Homo sapiens [7]): 91%
- Control (Homo sapiens [8]): 90%
- p24 (Homo sapiens [9]): 1.8 ng/mL
- p24 (Homo sapiens [10]): 28 ng/mL
- p24 (Homo sapiens [11]): 0.2 ng/mL

Compound: Nc1nc(Cl)nc2c1ncn2C1OC(CO)CC1O (configuration not stated)
- Control (Homo sapiens [12]): 100%
- Control (Homo sapiens [13]): 81%
- Control (Homo sapiens [14]): 73%
- Control (Homo sapiens [15]): 8%
- Control (Homo sapiens [16]): 13%
- Control (Homo sapiens [17]): 98%
- Control (Homo sapiens [18]): 69%
- Control (Homo sapiens [19]): 43%
- Control (Homo sapiens [20]): 3%
- Control (Homo sapiens [21]): 8%
- Control (SC-1 (Mus musculus) [22]): 82%
- Control (SC-1 (Mus musculus) [23]): 53%
- Control (SC-1 (Mus musculus) [24]): 2%

Compound: Nc1nc(Cl)nc2c1ncn2C1C=CC(CO)O1 (configuration not stated)
- Control (Homo sapiens [25]): 53%
- Control (Homo sapiens [26]): 25%
